Assay results published in ChEMBL document CHEMBL1121744, “Synthesis and antihypertensive activity of a series of 8-substituted 1-oxa-3,8-diazaspiro[4.5]decan-2-ones” (J Med Chem, 1981).
Where “and” joins values, the source holds several entries; their conditions need not be identical. Equal values may be shown once. One block for each molecule: values may come before it. Calls of active or inactive are those of the source. No cut-off for these calls is given here.

Key:
Rattus norvegicus [1] = assay: Antihypertensive activity as percentage fall in systolic blood pressure in spontaneously hypertensive rats after a period of 1 hr for a dose of 50 mg/kg; format: functional, Artery
In short: (§1)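 Male Okamoto-Aoki SHR, trained, in groups of four matched for mean systolic pressure; one group per run received water vehicle. Oral dosing in water (0.1 mL per 10 g) on two consecutive mornings. After the day-2 dose, rats were restrained at 30.0 ± 1.0 °C. Systolic pressure was read by tail cuff (inflated to 300 mmHg, first pulse) at 1–4 h. % fall is versus the untreated control group, by 1-tail t test (p ≤ 0.05).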

[2] = (§2) Distribution coefficient between 1-Octanol and phosphate buffer at pH7.4; format: physicochemical; details: 1-octanol/phosphate buffer, pH 7.4
Rattus norvegicus [3] = assay: Antihypertensive activity as percentage fall in systolic blood pressure in spontaneously hypertensive rats after a period of 4 hr for a dose of 50 mg/kg po; format: functional, Artery; in short: as §1
Rattus norvegicus [4] = assay: Antihypertensive activity as percentage fall in systolic blood pressure in spontaneously hypertensive rats after a period of 2 hr for a dose of 25 mg/kg po.; NS=Not significant; format: functional, organism-based; design: dose 25 mg/kg; details: Artery; in short: as §1
Rattus norvegicus [5] = assay: Antihypertensive activity as percentage fall in systolic blood pressure in spontaneously hypertensive rats after a period of 4 hr for a dose of 25 mg/kg po.; NS=Not significant; format: functional, organism-based; design: dose 25 mg/kg; details: Artery; in short: as §1
Rattus norvegicus [6] = assay: Percentage fall in systolic blood pressure in spontaneously hypertensive rats after 3 h following 50 mg/kg p.o.; format: functional, Artery; details: route oral; in short: as §1
Rattus norvegicus [7] = assay: Antihypertensive activity as percentage fall in systolic blood pressure in spontaneously hypertensive rats after a period of 2 hr for a dose of 50 mg/kg; format: functional, organism-based; design: dose 50 mg/kg; details: Artery; in short: as §1
Rattus norvegicus [8] = assay: Antihypertensive activity as percentage fall in systolic blood pressure in spontaneously hypertensive rats after a period of 3 hr for a dose of 25 mg/kg po.; NS=Not significant; format: functional, organism-based; design: dose 25 mg/kg; details: Artery; in short: as §1
Rattus norvegicus [9] = assay: The antihypertensive activity as percentage fall in systolic blood pressure in spontaneously hypertensive rats after a period of 4 hr for a dose of 75 mg/kg po; NS=Not significant; format: functional, organism-based; design: dose 75 mg/kg; details: Artery
In short: (§3)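 Male Okamoto-Aoki SHR, trained, in groups of four matched for systolic pressure, with a concurrent vehicle control group. Oral dosing on two consecutive mornings, in water as solution or suspension at 0.1 mL/10 g. On day 2 rats were restrained at 30.0 ± 1.0 °C. Tail-cuff systolic pressure, four traces per rat, read at each hour. Per cent fall versus control; 1-tail t test, p ≤ 0.05.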

Rattus norvegicus [10] = assay: The antihypertensive activity as percentage fall in systolic blood pressure in spontaneously hypertensive rats after a period of 2 hr for a dose of 75 mg/kg po; NS=Not significant; format: functional, organism-based; design: dose 75 mg/kg; details: Artery; in short: as §3
[11] = as §2; format: physicochemical; details: 1-octanol/phosphate buffer, pH 7.4; remark: listed apart in the source
In short: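 Octanol/buffer distribution measured at pH 7.4 in phosphate with sodium chloride. Either HPLC (0.004 M) or shake flask.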

Rattus norvegicus [12] = assay: The antihypertensive activity as percentage fall in systolic blood pressure in spontaneously hypertensive rats after a period of 3 hr for a dose of 75 mg/kg po; NS=Not significant; format: functional, organism-based; design: dose 75 mg/kg; details: Artery; in short: as §3
Rattus norvegicus [13] = assay: The antihypertensive activity as percentage fall in systolic blood pressure in spontaneously hypertensive rats after a period of 1 hr for a dose of 50 mg/kg po
Rattus norvegicus [14] = assay: The antihypertensive activity as percentage fall in systolic blood pressure in spontaneously hypertensive rats after a period of 1 hr for a dose of 100 mg/kg po; format: functional, Artery; in short: as §1
Rattus norvegicus [15] = assay: The antihypertensive activity as percentage fall in systolic blood pressure in spontaneously hypertensive rats after a period of 2 hr for a dose of 100 mg/kg po; format: functional, Artery; in short: as §1
Rattus norvegicus [16] = assay: Antihypertensive activity as percentage fall in systolic blood pressure in spontaneously hypertensive rats after a period of 4 hr for a dose of 50 mg/kg; format: functional, organism-based; design: dose 50 mg/kg; details: Artery; in short: as §1
Rattus norvegicus [17] = assay: The antihypertensive activity as percentage fall in systolic blood pressure in spontaneously hypertensive rats after a period of 3 hr for a dose of 100 mg/kg po; format: functional, Artery; in short: as §1
Rattus norvegicus [18] = assay: The antihypertensive activity as percentage fall in systolic blood pressure in spontaneously hypertensive rats after a period of 4 hr for a dose of 100 mg/kg po; format: functional, Artery; in short: as §1
Rattus norvegicus [19] = assay: Percentage fall in systolic blood pressure in spontaneously hypertensive rats after 2 hr following 50 mg/kg p.o.; format: functional, Artery; details: route oral; in short: as §1
Rattus norvegicus [20] = assay: The antihypertensive activity as percentage fall in systolic blood pressure in spontaneously hypertensive rats after a period of 1 hr for a dose of 25 mg/kg po; format: functional, Artery; in short: as §1
Rattus norvegicus [21] = assay: The antihypertensive activity as percentage fall in systolic blood pressure in spontaneously hypertensive rats after a period of 3 hr for a dose of 25 mg/kg po; NS=Not significant; format: functional, organism-based; design: dose 25 mg/kg; details: Artery; in short: as §1
Rattus norvegicus [22] = assay: The antihypertensive activity as percentage fall in systolic blood pressure in spontaneously hypertensive rats after a period of 4 hr for a dose of 25 mg/kg po; NS=Not significant; format: functional, organism-based; design: dose 25 mg/kg; details: Artery; in short: as §1
Rattus norvegicus [23] = assay: The antihypertensive activity as percentage fall in systolic blood pressure in spontaneously hypertensive rats after a period of 2 hr for a dose of 25 mg/kg po; format: functional, Artery; in short: as §1

logD [2]: 0.96
SMILES: COc1ccccc1OCC(O)CN1CCC2(CC1)CN(C)C(=O)O2 (centres undefined)
Decrease in blood pressure (Rattus norvegicus [1]): 15%
Decrease in blood pressure (Rattus norvegicus [3]): 9%
Decrease in blood pressure (Rattus norvegicus [4]): inactive
Decrease in blood pressure (Rattus norvegicus [5]): inactive
Decrease in blood pressure (Rattus norvegicus [6]; 50 mg/kg): 19% and 7%
Decrease in blood pressure (Rattus norvegicus [7]): Not significant
Decrease in blood pressure (Rattus norvegicus [8]): inactive

SMILES: O=C1NC(Cc2ccccc2)C2(CCN(CCc3c[nH]c4ccccc34)CC2)O1 (centres undefined)
Decrease in blood pressure (Rattus norvegicus [9]): inactive
Decrease in blood pressure (Rattus norvegicus [10]): inactive
logD [11]: 2.68
Decrease in blood pressure (Rattus norvegicus [12]): inactive
Decrease in blood pressure (Rattus norvegicus [13]): 13%

logD [2]: 0.98
SMILES: O=C1NCC2(CCN(CC(O)C3COc4ccccc4O3)CC2)O1 (centres undefined)
Decrease in blood pressure (Rattus norvegicus [14]): 24%
Decrease in blood pressure (Rattus norvegicus [15]): 14%
Decrease in blood pressure (Rattus norvegicus [16]): Not significant
Decrease in blood pressure (Rattus norvegicus [17]): 11%
Decrease in blood pressure (Rattus norvegicus [1]): 28%
Decrease in blood pressure (Rattus norvegicus [6]): 21%
Decrease in blood pressure (Rattus norvegicus [18]): 16%
Decrease in blood pressure (Rattus norvegicus [19]): 12%

SMILES: CCN1CC2(CCN(CC(O)C3COc4ccccc4O3)CC2)OC1=O (centres undefined)
Decrease in blood pressure (Rattus norvegicus [20]): 18%
Decrease in blood pressure (Rattus norvegicus [21]): inactive
Decrease in blood pressure (Rattus norvegicus [1]): 32%
Decrease in blood pressure (Rattus norvegicus [22]): inactive
Decrease in blood pressure (Rattus norvegicus [23]): 9%
Decrease in blood pressure (Rattus norvegicus [6]): 11%
Decrease in blood pressure (Rattus norvegicus [19]; 50 mg/kg): 18% and 15%
